Most compounds without a hit are left out; they make up all but 2.2% or so of the library.
VIM-2 inh = VIM-2 metallo-beta-lactamase inhibitors, primary screen, biochemical, epi-absorbance readout, Pseudomonas aeruginosa enzyme; purified VIM-2, nitrocefin hydrolysis, epi-absorbance fluorescence; inhibition, % at 5.6 µM; 290,000 tested, 0.89% active; AID 1527, 2009;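 active means inhibition above the mean of all tested compounds plus 3 SD, cutoff set per screening run, cut at about 7.5% in these data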;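 further: red hydrolysis product quenches plate fluorescence so inhibitors raise well fluorescence; 0% = enzyme with DMSO and 100% = DMSO without enzyme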
eIF4H FP inh = human eIF4H binding inhibitors, primary screen, translation initiation inhibitor project, biochemical, uHTS, fluorescence polarization | 290,000 tested, 0.94% active | Eukaryotic translation initiation factor 4H (Homo sapiens), Q15056 | inhibition, % at 35 µM | eIF4H fluorescence polarization binding assay;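 further: calls also rest on retests at 20 µM and on dose response follow-up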
PABP1 MLLE inh = inhibitors of PABP1 MLLE–PAM2 peptide binding, primary screen, biochemical, fluorescence polarization, FITC-PAM2, GST-MLLE; Polyadenylate-binding protein 1 (Homo sapiens), P11940; inhibition, % at 20 µM; 360,000 tested, 0.36% active; AID 588489, 2011; in the data active means inhibition above about 35%, passing the limit was not always enough;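 further: plate controls were DMSO wells with GST-MLLE for no effect and wells lacking GST-MLLE protein for full effect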
PABP FP inh = PABP poly(A) RNA binding inhibitors, primary screen, biochemical, fluorescence polarization, uHTS. Polyadenylate-binding protein 1 (Homo sapiens), P11940. calls only at 35 µM. 290,000 tested, 1% active;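 further: calls also rest on retests at 20 µM and on dose response follow-up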
IMP-1 inhibitor = IMP-1 metallo-beta-lactamase inhibitors, primary screen, biochemical, epi-absorbance readout, Pseudomonas aeruginosa enzyme; metallo-beta-lactamase IMP-1 (Pseudomonas aeruginosa); inhibition, % at 5.6 µM; 290,000 tested, 0.45% active; purified IMP-1, nitrocefin hydrolysis, epi-absorbance fluorescence;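 active means inhibition above the mean plus 3 SD of all compounds in the same screening run, cut at about 4.5% in these data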;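 further: 0% = IMP-1 with DMSO and 100% = DMSO wells lacking enzyme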
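Material – recombinant IMP-1 enzyme, purified · Amount – IMP-1 0.2 nM before substrate addition · Medium – HEPES buffer pH 7.1 with ZnSO4 and Brij 35 · Timing – 25 °C, 15 min preincubation, 25 min reaction · Measured by – plate fluorescence quenching by hydrolysis product, ex 480/em 530 nm · Read-out – percent enzyme inhibition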
The depositor's hits bear a star. Unless noted, how the calls were made is not given here.

Results for N#C/C(=C\c1cccnc1)C(=O)Nc1ccccc1[N+](=O)[O-] ?
VIM-2 inh: -2; eIF4H FP inh: 66*; PABP1 MLLE inh: -22; PABP FP inh: active; IMP-1 inhibitor: -3

What do the screens show for `O=C(CSc1nc(C(F)(F)F)cc(=O)[nH]1)N1CCC(Cc2ccccc2)CC1`?
PABP1 MLLE inh: 10

Results for CCNc1cc2oc(=O)c(CN3CCOCC3)c(C)c2cc1C ?
VIM-2 inh: 1; eIF4H FP inh: inconclusive; PABP1 MLLE inh: 48*; PABP FP inh: inconclusive; IMP-1 inhibitor: 4

How did COc1ccc(O)c(N)c1 do in these assays?
VIM-2 inh: -4; eIF4H FP inh: 96*; PABP FP inh: active; IMP-1 inhibitor: -3

How did Cc1cccn2c(=O)c3cc(C(=O)NCC4CCCO4)c(=N)n(CCc4ccccc4)c3nc12 (stereo not drawn) do in these assays?
VIM-2 inh: 0; eIF4H FP inh: 16; PABP1 MLLE inh: -12; PABP FP inh: inactive; IMP-1 inhibitor: -4

What do the screens show for `O=C(CSc1nccn(-c2ccc(Br)cc2)c1=O)Nc1ccccc1F`?
PABP1 MLLE inh: 35

What do the screens show for `CC12CCC(=O)N1C(C(=O)OCC(=O)Nc1sccc1C#N)CS2` (stereo not drawn)?
VIM-2 inh: -2; eIF4H FP inh: 64*; PABP1 MLLE inh: 15; PABP FP inh: active; IMP-1 inhibitor: -1

Results for Fc1ccc(F)c(C2=NNC(=NCC3CCCO3)SC2)c1 (stereo not drawn) ?
VIM-2 inh: -5; eIF4H FP inh: -13; PABP1 MLLE inh: 64*; PABP FP inh: inactive; IMP-1 inhibitor: -3

Results for CC(=O)Nc1cccc(NC(=O)CSc2nc(=O)n(CCN3CCOCC3)c3c2CCC3)c1 ?
PABP1 MLLE inh: 3

Results for COc1ccc(OC)c2sc(N(CCN(C)C)C(=O)/C=C/c3cccs3)nc12 ?
VIM-2 inh: 5; eIF4H FP inh: -13; PABP1 MLLE inh: 0; PABP FP inh: inactive; IMP-1 inhibitor: 11*

What do the screens show for `CC(=O)Nc1ccc(N2CCc3c(C)c(C#N)c4nc5ccccc5n4c32)cc1`?
VIM-2 inh: 2; eIF4H FP inh: inconclusive; PABP FP inh: inactive; IMP-1 inhibitor: -2

How did O=C(c1ccccc1C(=O)N1CCN(c2ccccc2)CC1)N1CCN(c2ccccc2)CC1 do in these assays?
VIM-2 inh: -1; eIF4H FP inh: 127*; PABP1 MLLE inh: 86; PABP FP inh: active; IMP-1 inhibitor: -3

How did Cc1ccc(C(=O)N/C(=C/c2ccco2)C(=O)OCN2C(=O)c3ccccc3C2=O)cc1 do in these assays?
VIM-2 inh: -1; eIF4H FP inh: 79*; PABP1 MLLE inh: 9; PABP FP inh: inactive; IMP-1 inhibitor: -1

Results for Cc1sc2ncnc(SCC(=O)NC(=O)NCc3ccco3)c2c1C ?
VIM-2 inh: 4; eIF4H FP inh: 82*; PABP1 MLLE inh: 12; PABP FP inh: active; IMP-1 inhibitor: -2

Results for CCn1c(SCc2ccccc2Cl)nc2nc3c(cc2c1=O)CCCC3 ?
VIM-2 inh: 0; eIF4H FP inh: active; PABP1 MLLE inh: -9; PABP FP inh: active; IMP-1 inhibitor: -1

How did C#CCN(C(=O)Nc1ccccc1)c1ccccc1 do in these assays?
VIM-2 inh: 1; eIF4H FP inh: 3.2*; PABP1 MLLE inh: 8; PABP FP inh: active; IMP-1 inhibitor: -1

What do the screens show for `O=C(/C=C/c1ccc(F)cc1)Nc1nc2ccccc2[nH]1`?
VIM-2 inh: -2; eIF4H FP inh: active; PABP FP inh: active; IMP-1 inhibitor: -4

Results for NC(=O)C1=C[C@@H](c2csc3ccccc23)C[C@@H](OCCCCO)O1 ?
VIM-2 inh: 3; eIF4H FP inh: 0; PABP1 MLLE inh: -2; PABP FP inh: inactive; IMP-1 inhibitor: 6.3*

How did Cc1sc2ncnc(NCC(c3ccccc3)N(C)C)c2c1C (stereo not drawn) do in these assays?
VIM-2 inh: 8.7*; eIF4H FP inh: 9; PABP1 MLLE inh: 1; PABP FP inh: inactive; IMP-1 inhibitor: -3

How did OCc1nnc2c3ccccc3c(-c3ccccc3)nn12 do in these assays?
VIM-2 inh: 11*; eIF4H FP inh: -3; PABP1 MLLE inh: -2; PABP FP inh: inactive; IMP-1 inhibitor: 2

Results for O=C(c1ccco1)[C@@H]1[C@@H]2C(=O)N(c3ccccc3)C(=O)[C@@H]2C2c3ccccc3C=CN21 (stereo partly drawn) ?
VIM-2 inh: -2; eIF4H FP inh: 54; PABP1 MLLE inh: 37; PABP FP inh: inactive; IMP-1 inhibitor: -1

Results for O=C(O)CC12CC3CC(C1)CC(n1ncc(NCc4ccc5c(c4)OCO5)c(Cl)c1=O)(C3)C2 ?
VIM-2 inh: -3; eIF4H FP inh: 25; PABP FP inh: inactive; IMP-1 inhibitor: -3

What do the screens show for `CCOC(=O)c1cc(S(=O)(=O)N2CCN(Cc3ccccc3)CC2)cn1C`?
VIM-2 inh: -4; eIF4H FP inh: -4; PABP1 MLLE inh: 10; PABP FP inh: inactive; IMP-1 inhibitor: -4

How did CCN(CC(=O)Nc1ccc(NC(C)=O)cc1)C(=O)c1ccc(N2C(=O)c3ccccc3C2=O)cc1 do in these assays?
PABP1 MLLE inh: 5

Results for S=c1[nH]cc2cnccn12 ?
PABP1 MLLE inh: 70*

What do the screens show for `Cc1ccc2sc(C)[n+](CCC(C)S(=O)(=O)[O-])c2c1` (stereo not drawn)?
VIM-2 inh: -3; eIF4H FP inh: 3; PABP1 MLLE inh: 41*; PABP FP inh: inactive; IMP-1 inhibitor: -2

Results for CCOC(=O)c1cc2occc2n1Cc1c(F)cccc1Cl ?
VIM-2 inh: -3; eIF4H FP inh: 2; PABP1 MLLE inh: -26; PABP FP inh: inactive; IMP-1 inhibitor: -1

Results for CC(=O)c1cccc(Nc2cc(C)nc3ccc(C)cc23)c1 ?
VIM-2 inh: 9.8*; eIF4H FP inh: -14; PABP1 MLLE inh: -10; PABP FP inh: inactive; IMP-1 inhibitor: -5

What do the screens show for `Cc1sc2ncnc(NCc3ccco3)c2c1C`?
VIM-2 inh: 2; eIF4H FP inh: 66*; PABP1 MLLE inh: -2; PABP FP inh: active; IMP-1 inhibitor: 0

What do the screens show for `Nc1ccc(C(=O)OCC(=O)Nc2cc([N+](=O)[O-])ccc2F)cc1`?
VIM-2 inh: 1; eIF4H FP inh: 10; PABP1 MLLE inh: -11; PABP FP inh: inactive; IMP-1 inhibitor: -1

What do the screens show for `O=C(NCc1ccco1)c1ccc(S(=O)(=O)N2CCCCC2)cc1`?
VIM-2 inh: -2; eIF4H FP inh: -7; PABP1 MLLE inh: 6; PABP FP inh: inactive; IMP-1 inhibitor: -3

How did Cc1ccc(-n2ccnc(SCC(=O)NC3CCCCC3)c2=O)cc1F do in these assays?
PABP1 MLLE inh: 41*

Screening results from PubChem BioAssay.
